Results taken from PMC6379907 (Advanced biosystems, 2018).
Like-named read-outs stand apart in the source and are kept apart here.

Experiments:
S. aureus USA300 [1] = test: Membrane permeation, propidium iodide probe; type: cell-based, Staphylococcus aureus; conditions: peptides at 3.1 μM; antibiotics at their MIC values
Procedure, shortened: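 Serially diluted test compound was combined with propidium iodide (20 μM) and bacteria in TSB at final OD600 ~0.1. Incubated at 37°C with shaking at 100 rpm. Fluorescence (ex 584 nm, em 620 nm) was read every 5 min for 2 h. Each condition was run in duplicate.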

S. aureus USA300 [2] = test system: S. aureus USA300
chymotrypsin = conditions: cited from earlier work
fungal protease K = conditions: cited from earlier work
[3] = S. aureus USA300, MIC values used in Figure 9B

Molecule	membrane permeation of S. aureus USA300 (PI fluorescence) (S. aureus USA300 [1])	MIC of antibiotics (S. aureus USA300 [2]; [3])	resistance to chymotrypsin (chymotrypsin)	resistance to fungal protease K (fungal protease K)	MIC of antibiotics (S. aureus USA300 [2]; USA300, 20 h)
CO[C@H]1/C=C/O[C@@]2(C)Oc3c(C)c(O)c4c(O)c(cc(O)c4c3C2=O)NC(=O)/C(C)=C\C=C\[C@H](C)[C@H](O)[C@@H](C)[C@@H](O)[C@@H](C)[C@H](OC(C)=O)[C@@H]1C [rifamycin]	no membrane permeation	0.2 µM			
GF-17: synthetic peptide of LL-37 residues 17–32 plus an extra N-terminal glycine (FKRIVQRIKDFLRNLV; extra N-terminal glycine)			but not GF-17, is resistant	but not GF-17, is resistant	
CN[C@H](CC(C)C)C(=O)N[C@H]1C(=O)N[C@@H](CC(N)=O)C(=O)N[C@H]2C(=O)N[C@H]3C(=O)N[C@H](C(=O)N[C@H](C(=O)O)c4cc(O)cc(O)c4-c4cc3ccc4O)[C@H](O)c3ccc(c(Cl)c3)Oc3cc2cc(c3O[C@@H]2O[C@H](CO)[C@@H](O)[C@H](O)[C@H]2O[C@H]2C[C@](C)(N)[C@H](O)[C@H](C)O2)Oc2ccc(cc2Cl)[C@H]1O [vancomycin]	no membrane permeation	0.78 µM			
CCCCCCCCCC(=O)N[C@@H](Cc1c[nH]c2ccccc12)C(=O)N[C@H](CC(N)=O)C(=O)N[C@@H](CC(=O)O)C(=O)N[C@@H]1C(=O)NCC(=O)N[C@@H](CCCN)C(=O)N[C@@H](CC(=O)O)C(=O)N[C@H](C)C(=O)N[C@@H](CC(=O)O)C(=O)NCC(=O)N[C@H](CO)C(=O)N[C@@H]([C@H](C)CC(=O)O)C(=O)N[C@@H](CC(=O)c2ccccc2N)C(=O)O[C@@H]1C [daptomycin]					0.78 µM
